# Experimental data taken from ChEMBL document CHEMBL1140722, “Inhibition of adenosine deaminase by analogues of adenosine and inosine, incorporating a common heterocyclic base, 4(7)-amino-6(5)H-imidazo[4,5-d]pyridazin-7(4)one” (J Med Chem, 2008).
# Columns and labels:
# Adenosine deaminase = target: T1, Adenosine deaminase (Bos taurus, UniProt P56658); assay: Inhibition of calf intestine adenosine deaminase
# T1 sequence (P56658 whole entry): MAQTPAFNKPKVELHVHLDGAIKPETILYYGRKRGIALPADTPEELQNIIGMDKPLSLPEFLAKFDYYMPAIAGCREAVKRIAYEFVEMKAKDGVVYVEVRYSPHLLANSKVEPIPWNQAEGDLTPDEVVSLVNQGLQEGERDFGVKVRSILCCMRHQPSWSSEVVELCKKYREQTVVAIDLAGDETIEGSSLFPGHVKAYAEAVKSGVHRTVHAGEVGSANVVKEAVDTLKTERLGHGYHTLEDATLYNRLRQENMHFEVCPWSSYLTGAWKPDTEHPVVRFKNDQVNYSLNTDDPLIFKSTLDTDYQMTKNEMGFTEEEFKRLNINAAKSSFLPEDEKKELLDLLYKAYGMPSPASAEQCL
# Outline: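 Calf intestine ADA, 2 × 10-3 unit per assay, at 25 °C and pH 7.4. Adenosine hydrolysis to inosine followed as change in optical density per unit time at 265 nm. Seven adenosine concentrations from 30 to 60 µM were run at each inhibitor level of 5 or 15 µM. Ki derived from Lineweaver–Burk plots (1/V vs 1/S).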
# MCF7 = assay: Cytotoxicity against human MCF7 cells after 5 days by MTT assay; format: functional, cell-based; details: MCF7, 120 h
# Outline: (§1)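 Cells seeded at 2000/well in complete RPMI1640 and left to attach overnight at 37 °C in 5% CO2. Drug added from 20 mM DMSO stocks, final 0.0001–100 µM, eight replicates each. Exposure was continuous for 5 days, then MTT added and formazan read at 550 nm. IC50 and IC100 taken against vehicle controls and day-0 growth. Three independent experiments.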
# [1] = Cytotoxicity against human MCF10A cells after 5 days by MTT assay; format: cell-based; details: MCF-10A, 120 h; outline: as §1
Compound,Ki (Adenosine deaminase) [µM],IC50 (MCF7) [µM],IC50 [1] [µM]
N/N=C(\N)c1c(C(=O)NN)ncn1[C@@H]1O[C@H](CO)[C@@H](O)[C@H]1O,26.5,–,–
Nc1n[nH]c(=O)c2ncn([C@@H]3O[C@H](CO)[C@@H](O)[C@H]3O)c12,51.4,23.5,82.5
Nc1n[nH]c(=O)c2c1ncn2[C@@H]1O[C@H](CO)[C@@H](O)[C@H]1O,10.6,27.5,82.5
Nc1n[nH]c(=O)c2ncn([C@H]3C[C@H](O)[C@@H](CO)O3)c12,52,97.5,> 100
Nc1n[nH]c(=O)c2c1ncn2[C@H]1C[C@H](O)[C@@H](CO)O1,12.1,> 100,> 100
